Source: PubChem BioAssay (Broad Institute)
Cneo AK release: Cryptococcus neoformans cell lysis inducers, primary screen, AK release luminescence, single concentration; C. neoformans lysis, adenylate kinase release luminescence, 4 h; normalised: neutral wells 0, clomiphene wells 100; lysis activity, % at 15 µM; 360,000 compounds, 0.2% hits; AID 651654, 2012;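 active = mean lysis activity across replicates of at least 80%, whatever share of replicates individually reach that level; inactive = mean lysis activity below 80%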
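Material: C. neoformans cells; Schedule: 4 h static compound exposure, 37 °C, read 1 h post-reagent; Measured by: adenylate kinase release luminescence; Read-out: signal increase indicating cell lysis; Controls: Clomiphene as positive lysis control.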
PGC1a acetyl inh: inhibitors of PGC1a acetylation signal, primary screen, cell-based, U2OS, AlphaScreen, inhibitor mode | 350,000 compounds, 0.17% hits | AID 651687, 2012 | AlphaScreen anti-acetyl-lysine; with virally co-expressed GCN5 acetyltransferase | inhibition, % at 15.6 µM;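 active = every replicate shows inhibition of at least 40%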
S100A4 MyoIIA: inhibitors of S100A4-myosin IIA peptide binding, primary screen, biochemical, fluorescence polarization, TAMRA-MyoIIA peptide; 360,000 compounds, 0.14% hits; Protein S100-A4 (Homo sapiens), P26447; inhibition, % at 10.7 µM; AID 652163, 2013;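 active = mean inhibition of at least 70% across replicates, with every replicate also reaching that level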
Target sequence (P26447 whole entry, looked up): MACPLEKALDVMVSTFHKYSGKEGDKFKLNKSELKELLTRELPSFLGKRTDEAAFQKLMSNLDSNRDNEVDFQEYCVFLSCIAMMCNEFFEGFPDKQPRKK
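assay system = human S100A4 monomer with TAMRA-labelled myosin IIA peptide | also added = labelled myosin peptide probe, 5 nM | incubation = 5 min between mix addition and reading | control set = DMSO and TFP controls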
Statin myotox sup: suppressors of statin myotoxicity in C2C12 myotubes, primary screen, cell-based, single point, plate reader; C2C12 myotubes + simvastatin, ATP luminescence, 48 h; scaled: DMSO 0, geranylgeraniol control 100; rescue of ATP level, % at 7.49 µM; 330,000 compounds, 0.78% hits; AID 602340, 2012;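 active = mean ATP rescue above about 67%, or every replicate alone reaching that limit, limit read from the data, passing the limit was not always enough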;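 note: myotubes were challenged with 10 µM simvastatin during compound exposure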
SIRT5 block: SIRT5 desuccinylase inhibitors, primary screen, biochemical, fluorescence imaging, single point, set 5 | AID 652115, 2013 | Purified SirT5, succinyl-peptide AMC, trypsin-coupled fluorescence | NAD-dependent protein deacylase sirtuin-5, mitochondrial (Homo sapiens), Q9NXA8 | 330,000 compounds, 1.1% hits | inhibition, % at 15 µM; in the data active = inhibition above about 15%
Target sequence (Q9NXA8 whole entry, looked up): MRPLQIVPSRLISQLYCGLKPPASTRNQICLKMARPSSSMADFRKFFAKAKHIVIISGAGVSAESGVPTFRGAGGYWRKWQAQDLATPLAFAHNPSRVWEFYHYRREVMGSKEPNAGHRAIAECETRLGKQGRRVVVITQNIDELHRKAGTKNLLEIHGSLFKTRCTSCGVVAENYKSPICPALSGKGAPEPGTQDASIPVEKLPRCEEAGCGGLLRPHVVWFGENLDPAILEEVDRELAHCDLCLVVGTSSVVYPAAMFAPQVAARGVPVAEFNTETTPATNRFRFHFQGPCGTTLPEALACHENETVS
Ecoli rRNA inh: reduced GFP signal of wild-type E. coli, primary screen, bacterial rRNA inhibitor project, GFP/RFP fluorescence, OD600, single point; E. coli WT GFP vs humanized-ribosome RFP mutants, 24 h; stronger effect = lower value; DMSO median 0, no signal -100; GFP signal change (wild-type ribosome), % (concentration not given with the values); 350,000 compounds, 1.6% hits; AID 720706, 2013;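 active = significant combined selectivity score with lowered wild-type GFP, culture density cut under 30%, mutant RFP and density less affected; inactive = any of these conditions unmet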
Each line names hits and unclear results; the compound was inactive in the other large screens. In the library only some 3% were active in any assay of this set; here they are far more common.

CC(C)NC(=O)N(C)C[C@@H]1Oc2ccc(NC(=O)CCC(F)(F)F)cc2C(=O)N([C@@H](C)CO)C[C@H]1C	none
COc1ccc(S(=O)(=O)N(C)C[C@@H]2Oc3c(NS(=O)(=O)c4ccc(F)cc4)cccc3C(=O)N([C@H](C)CO)C[C@@H]2C)cc1	none (no result: S100A4 MyoIIA, SIRT5 block)
COc1ccccc1-c1noc(-c2cccs2)n1	Statin myotox sup 223.5
CCC(=O)N1C[C@H](O)COC[C@@H]2O[C@@H](CC(=O)NCc3ccccc3Cl)CC[C@H]21	Cneo AK release 117
CCC(=O)N1CC[C@H]2[C@H](CO)Nc3ccc(-c4ccc(C(=O)N(C)C)cc4)cc3[C@H]21	none
CCOC(=O)c1ccc(N2C(=O)C(C)=C(C)C2=O)cc1	none (no result: Cneo AK release, S100A4 MyoIIA, Statin myotox sup, SIRT5 block, Ecoli rRNA inh)
CCN1CCN(C(=O)/C(C#N)=C/c2ccc(OC(F)F)cc2)CC1	SIRT5 block 17.9
O=C(/C=C/c1ccc2c(c1)OCCCO2)c1ccccc1O	Ecoli rRNA inh -33 (no result: Cneo AK release, PGC1a acetyl inh, Statin myotox sup)
COc1ccc(C(=O)N/N=C/c2ccc(N3CCOCC3)s2)cc1OC	Ecoli rRNA inh -15.5
CCOC(=O)C1=C(C)Nc2ccc(C)cc2S1	none (no result: S100A4 MyoIIA, Statin myotox sup, SIRT5 block, Ecoli rRNA inh)
COc1ccc(NC(=O)CSc2nc(C)cc(C)n2)c([N+](=O)[O-])c1	none (no result: Cneo AK release, PGC1a acetyl inh, Statin myotox sup)
CO[C@H]1CN(C)C(=O)c2cc(C#N)ccc2OCC[C@H]2CC[C@@H](OC)[C@@H](CN(C)C(=O)[C@@H]1C)O2	none (no result: PGC1a acetyl inh)
COc1ccccc1N(C1=NCCCS1)S(=O)(=O)c1ccc(C(C)(C)C)cc1	Ecoli rRNA inh -16.0 (no result: Cneo AK release)
S=c1nc(-c2cccc(Cl)c2)[nH][nH]1	none (no result: Cneo AK release, Statin myotox sup, SIRT5 block)
Cc1cc(C)nc(NC(=O)/C=C/c2cccs2)c1	Ecoli rRNA inh -27
Cc1ccccc1N=C(NO)c1nonc1N	Ecoli rRNA inh -29 (no result: Cneo AK release, Statin myotox sup)
CCC(C)NC(=O)c1nn(Cc2ccccc2)c(=O)c2ccccc12 (stereo not drawn)	none
S=C(c1ccc(-c2cccc(Cl)c2)o1)N1CCCCC1	Ecoli rRNA inh -29 (no result: Cneo AK release, Statin myotox sup)
O=C(NCc1ccco1)C(c1ccc(F)cc1)N(CC1CCCO1)C(=O)Cn1nnc2ccccc21 (stereo not drawn)	Statin myotox sup 89 (no result: S100A4 MyoIIA, SIRT5 block, Ecoli rRNA inh)
COc1ccc(C)cc1NS(=O)(=O)c1ccc2c(c1)N(C)CCO2	S100A4 MyoIIA 84
C[C@@H]1CCCCO[C@@H](CN(C)S(=O)(=O)c2ccc(Cl)cc2)[C@H](C)CN([C@@H](C)CO)C(=O)c2cc(NS(C)(=O)=O)ccc2O1	none
CCCn1c(=N)n(CC(=O)C(C)(C)C)c2ccccc21	none (no result: S100A4 MyoIIA, SIRT5 block, Ecoli rRNA inh)
CCN(CC)S(=O)(=O)c1ccc(C)c(NC(=O)COc2ccc(Cl)cc2Br)c1	none (no result: PGC1a acetyl inh, Statin myotox sup, SIRT5 block)
CCCNC(=O)Nc1ccc2c(c1)C(=O)N(C)C[C@H](OC)[C@@H](C)CN(C(=O)C1CC1)[C@H](C)CO2	none
COCC(=O)N1C[C@@H](C)[C@H](OC)CN(C)C(=O)c2ccc(NC(=O)c3ccc(OC)cc3)cc2OC[C@H]1C	none (no result: Cneo AK release, S100A4 MyoIIA, SIRT5 block)
CN(C)C(=O)c1ccc(-c2ccc(C3[C@@H]4CN(C(=O)C5CCCC5)C[C@H]3N4)cc2)cc1 (stereo partly drawn)	none (no result: Cneo AK release, Statin myotox sup)
COc1ccc(OC)c(NC2c3ncccc3C(=O)N2Cc2ccco2)c1 (stereo not drawn)	SIRT5 block 16
Cc1c(Br)c(O)c(Br)c(O)c1/C=N/n1c(-c2ccccc2)n[nH]c1=S	SIRT5 block 30
Nn1c(SCC(=O)N2CCN(S(=O)(=O)c3ccccc3)CC2)nnc1-c1cccs1	Statin myotox sup 126 (no result: S100A4 MyoIIA, SIRT5 block, Ecoli rRNA inh)
